Results collected from several papers.
Each line is one published result; the experiments were not run side by side.
Target: Cyclin-dependent kinase-like 5 (CDKL5, Homo sapiens, UniProt O76039)
Residues used in one study (O76039 1-960): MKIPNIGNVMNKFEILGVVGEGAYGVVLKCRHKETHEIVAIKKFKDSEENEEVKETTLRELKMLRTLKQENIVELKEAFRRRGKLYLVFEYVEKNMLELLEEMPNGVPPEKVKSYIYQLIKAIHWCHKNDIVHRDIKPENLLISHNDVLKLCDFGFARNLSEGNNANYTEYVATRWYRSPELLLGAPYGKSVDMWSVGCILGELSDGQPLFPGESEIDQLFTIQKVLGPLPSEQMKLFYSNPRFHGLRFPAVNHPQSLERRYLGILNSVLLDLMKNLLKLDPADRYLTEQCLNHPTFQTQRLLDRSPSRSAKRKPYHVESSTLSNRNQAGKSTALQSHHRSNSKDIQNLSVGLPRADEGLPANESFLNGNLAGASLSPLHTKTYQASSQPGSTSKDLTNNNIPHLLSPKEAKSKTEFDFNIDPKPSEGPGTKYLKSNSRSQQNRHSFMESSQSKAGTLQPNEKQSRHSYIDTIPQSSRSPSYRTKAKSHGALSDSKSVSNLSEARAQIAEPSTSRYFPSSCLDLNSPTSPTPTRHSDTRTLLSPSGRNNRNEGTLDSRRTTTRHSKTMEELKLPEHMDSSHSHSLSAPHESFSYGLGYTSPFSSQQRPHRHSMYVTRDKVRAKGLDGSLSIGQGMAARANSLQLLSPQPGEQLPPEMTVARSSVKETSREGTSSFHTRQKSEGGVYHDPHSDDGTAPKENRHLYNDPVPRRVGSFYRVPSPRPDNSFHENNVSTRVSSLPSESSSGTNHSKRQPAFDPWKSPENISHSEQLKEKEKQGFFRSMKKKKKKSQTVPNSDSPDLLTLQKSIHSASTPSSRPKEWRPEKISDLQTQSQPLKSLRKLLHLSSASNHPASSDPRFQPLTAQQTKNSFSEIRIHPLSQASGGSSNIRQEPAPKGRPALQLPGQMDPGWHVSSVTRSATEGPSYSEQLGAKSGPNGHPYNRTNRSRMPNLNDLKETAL

| SMILES | read-out | technique | tested at | remaining binding [%] |
| --- | --- | --- | --- | --- |
| COc1cnc(Nc2cccc(S(N)(=O)=O)c2)nc1N1CCN(c2ccccc2)CC1 | binding | competition with immobilised ligand | 1 µM | 72 |
| N[C@H]1CCN(c2nccc(-c3cnn4ncccc34)n2)C1 | binding |  | 1 µM | 100 |
| CNCc1ccccc1-c1csc([C@@H](C)Nc2nc(C)nc3cc(OC)c(OC)cc23)c1 | cell-free assay | competition with immobilised ligand | 1 µM | 94 |
| C[C@@H](c1ccc(-n2cnc3c(N)ncnc32)cc1)N1CCc2nn(C)c(Cc3ccccc3)c2C1=O | binding | competition with immobilised ligand | 0.1 µM | 71 |
| O=C(NCc1ncc(C(F)(F)F)cc1Cl)c1ccc2c(c1)C1(CCS(=O)(=O)CC1)[C@H](C1CC1)N2S(=O)(=O)c1ccc(F)cc1 | cell-free assay | competition with immobilised ligand | 1 µM | 78 |
| CN(C)c1nccc(-c2cnn3ncccc23)n1 | binding |  | 1 µM | 100 |
| O=C(Nc1c[nH]nc1C(=O)NC1CCNCC1)c1cc(F)cc(F)c1 | binding | competition with immobilised ligand | 1 µM | 0.2 |
| Cc1cnc(Nc2ccc(C(=O)N3CCC(N4CCCC4)CC3)cc2)nc1-c1cc2ccccc2s1 | binding | competition with immobilised ligand | 1 µM | 69 |
| CNC(=O)[C@@H]1CC[C@@H](n2c(-c3ccc4cnccc4c3)nc3ccc(C(=O)NCc4cccc(C(N)=O)c4)cc32)C1 | binding | competition with immobilised ligand | 1 µM | 100 |
| c1cncc(-c2cccc(Nc3nccc(NC4CCCCC4)n3)c2)c1 | binding | competition with immobilised ligand | 10 µM | 38 |
| CC1CCCN1c1nccc(-c2cnn3ncccc23)n1 (centres unmarked) | binding |  | 1 µM | 100 |
| O=C(NCCCN1CCOCC1)c1ccc(Nc2ncc(Cl)c(-c3ccc(Cl)s3)n2)cc1 | binding | competition with immobilised ligand | 1 µM | 26 |
| O=C(NS(=O)(=O)c1ccc(NCC2CCOCC2)c([N+](=O)[O-])c1)c1ccc(N2CCN(Cc3ccc(C(F)(F)F)cc3-c3ccc(Cl)cc3)CC2)cc1Oc1cnc2[nH]ccc2c1 | cell-free assay | competition with immobilised ligand | 1 µM | 74 |
| C[C@@H]1CCN(c2nccc(-c3cnn4ncccc34)n2)C1 | binding |  | 1 µM | 86 |
| C[C@H](c1ccc(F)cc1)N(Cc1cccc(C(=O)O)c1)C(=O)c1cnc2ccccc2c1 | binding | competition with immobilised ligand | 1 µM | 100 |
| Cc1cnn2ncc(-c3ccnc(N(C)C)n3)c2c1 | binding |  | 1 µM | 86 |
| CC1=C(C#N)C(c2ccc3c(c2)c(NC(=O)c2ccccc2C)nn3C)C(C#N)=C(C)N1 | binding | competition with immobilised ligand | 1 µM | 79 |
| O=C(c1ccc(Nc2ncc(Cl)c(-c3cc4ccccc4s3)n2)cc1)N1CCC(N2CCCC2)CC1 | binding | competition with immobilised ligand | 1 µM | 32 |
| CN(CCCC(F)(F)F)c1nccc(-c2cnn3ncccc23)n1 | binding |  | 1 µM | 100 |
| CC(C)CC(=O)N1CCc2nc(-c3ccc(Br)cc3)nc(N(C)Cc3ccccc3)c2C1 | cell-free assay | competition with immobilised ligand | 0.1 µM | 100 |
